Data reported in ChEMBL document CHEMBL1687796, “Synthesis and spectrum of the neoglycoside ACHN-490” (2010).
In brackets after ≈: the same amount, converted by molar mass.

How the values were obtained:
Assay type in all cases: functional
Citrobacter = experiment: Antibacterial activity against Citrobacter spp. by broth microdilution method
Outline: (§1)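 MICs were determined by CLSI broth microdilution against clinical isolate panels that included aminoglycoside-resistant isolates. […] MIC90 was derived per group and not calculated when n was <10. Imipenem, ceftobiprole, ciprofloxacin and tigecycline MICs were also determined for the resistant isolates.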

Escherichia coli = experiment: Antibacterial activity against Escherichia coli by broth microdilution method; outline: as §1
Enterobacter sp. = experiment: Antibacterial activity against Enterobacter spp. by broth microdilution method; outline: as §1
Klebsiella sp. = experiment: Antibacterial activity against Klebsiella spp. by broth microdilution method; outline: as §1
Proteus mirabilis = experiment: Antibacterial activity against Proteus mirabilis by broth microdilution method; outline: as §1
[1] = Antibacterial activity against indole positive Proteae by broth microdilution method; outline: as §1
Serratia sp. = experiment: Antibacterial activity against Serratia spp. by broth microdilution method; conditions: Serratia sp. (in: enterobacteria); outline: as §1
Staphylococcus sp. = experiment: Antibacterial activity against Staphylococcus spp. by broth microdilution method; outline: as §1
Acinetobacter sp. = experiment: Antibacterial activity against Acinetobacter spp. by broth microdilution method; outline: as §1
Pseudomonas aeruginosa = experiment: Antibacterial activity against Pseudomonas aeruginosa by broth microdilution method; outline: as §1

Structure (SMILES): CN(C)c1cc(NC(=O)CNC(C)(C)C)c(O)c2c1C[C@H]1C[C@H]3[C@H](N(C)C)C(O)=C(C(N)=O)C(=O)[C@@]3(O)C(O)=C1C2=O [TIGECYCLINE]
- MIC50 (Citrobacter): 0.5 µg/mL (≈ 0.854 µM)
- MIC50 (Escherichia coli): 0.25 µg/mL (≈ 0.427 µM)
- MIC90 (Escherichia coli): 0.5 µg/mL (≈ 0.854 µM)
- MIC50 (Enterobacter sp.): 0.5 µg/mL (≈ 0.854 µM)
- MIC90 (Enterobacter sp.): 4 µg/mL (≈ 6.83 µM)
- MIC50 (Klebsiella sp.): 1 µg/mL (≈ 1.71 µM)
- MIC90 (Klebsiella sp.): 2 µg/mL (≈ 3.41 µM)
- MIC50 (Proteus mirabilis): 4 µg/mL (≈ 6.83 µM)
- MIC90 (Proteus mirabilis): 8 µg/mL (≈ 13.7 µM)
- MIC50 [1]: 2 µg/mL (≈ 3.41 µM)
- MIC50 (Serratia sp.): 2 µg/mL (≈ 3.41 µM)
- MIC50 (Staphylococcus sp.): 0.25 µg/mL (≈ 0.427 µM)
- MIC90 (Staphylococcus sp.): 0.5 µg/mL (≈ 0.854 µM)
- MIC50 (Acinetobacter sp.): 2 µg/mL (≈ 3.41 µM)
- MIC90 (Acinetobacter sp.): 16 µg/mL (≈ 27.3 µM)
- MIC50 (Pseudomonas aeruginosa): 16 µg/mL (≈ 27.3 µM)
- MIC90 (Pseudomonas aeruginosa): > 16 µg/mL
